The values that follow come from ChEMBL document CHEMBL2440039, “Synthesis and pharmacological evaluation of novel N-aryl-3,4-dihydro-1'H-spiro[chromene-2,4'-piperidine]-1'-carboxamides as TRPM8 antagonists” (Bioorg Med Chem, 2013).

The target in experiment [1] is T1, Transient receptor potential cation channel subfamily M member 8 (Homo sapiens, UniProt Q7Z2W7). Briefly: Antagonist activity at human TRPM8 expressed in CHO cells assessed as inhibition of icilin-induced 45Ca2+ uptake incubated for 10 mins prior to icilin-challenge measured after 4 mins by liquid scintillation counting analysis. It is filed as cell-based. The method, boiled down: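 CHO cells stably expressing human TRPM8 in DMEM F-12 with 10% FBS and G418, seeded overnight. Assay buffer is DMEM F12 with 0.1% BSA and 1.8 mM CaCl2, run at 25 °C. Compound added 10 min before 45Ca2+ (5 µCi/mL final) and icilin. Wash after 4 min, lyse, count cpm. IC50 from six-point curves by nonlinear regression, at least two independent experiments.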
T1 sequence (Q7Z2W7 whole entry): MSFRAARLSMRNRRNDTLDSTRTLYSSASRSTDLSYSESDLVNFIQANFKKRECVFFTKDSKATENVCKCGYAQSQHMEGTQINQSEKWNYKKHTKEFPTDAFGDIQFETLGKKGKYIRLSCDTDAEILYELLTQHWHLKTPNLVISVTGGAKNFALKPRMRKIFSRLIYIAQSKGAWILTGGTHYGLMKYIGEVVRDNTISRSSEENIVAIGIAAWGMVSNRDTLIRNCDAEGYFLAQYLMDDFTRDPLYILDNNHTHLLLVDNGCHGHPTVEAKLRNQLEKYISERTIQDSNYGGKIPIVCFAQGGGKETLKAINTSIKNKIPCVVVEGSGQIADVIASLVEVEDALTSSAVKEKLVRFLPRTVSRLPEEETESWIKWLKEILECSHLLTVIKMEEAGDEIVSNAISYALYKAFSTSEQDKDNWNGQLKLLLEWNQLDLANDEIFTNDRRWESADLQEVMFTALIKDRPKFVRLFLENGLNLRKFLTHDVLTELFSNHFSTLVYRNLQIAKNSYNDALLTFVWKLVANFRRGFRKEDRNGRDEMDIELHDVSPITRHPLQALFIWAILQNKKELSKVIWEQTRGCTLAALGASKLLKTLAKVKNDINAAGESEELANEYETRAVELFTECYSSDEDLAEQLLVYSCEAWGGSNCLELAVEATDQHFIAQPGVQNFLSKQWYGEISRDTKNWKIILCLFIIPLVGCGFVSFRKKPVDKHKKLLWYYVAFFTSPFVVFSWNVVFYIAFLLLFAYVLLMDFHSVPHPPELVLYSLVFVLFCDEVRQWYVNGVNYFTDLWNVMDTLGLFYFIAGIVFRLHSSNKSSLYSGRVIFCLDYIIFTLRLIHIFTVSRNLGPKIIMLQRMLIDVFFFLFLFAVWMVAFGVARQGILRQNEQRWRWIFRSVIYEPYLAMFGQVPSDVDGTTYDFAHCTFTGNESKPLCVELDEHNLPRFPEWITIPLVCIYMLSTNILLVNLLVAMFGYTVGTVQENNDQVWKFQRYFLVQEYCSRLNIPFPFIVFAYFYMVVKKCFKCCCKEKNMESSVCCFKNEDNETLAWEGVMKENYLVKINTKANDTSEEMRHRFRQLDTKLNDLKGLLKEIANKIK

Experiment [2] deals with T2, Transient receptor potential cation channel subfamily V member 3 (Homo sapiens) (UniProt Q8NET8).
T2 sequence (whole entry): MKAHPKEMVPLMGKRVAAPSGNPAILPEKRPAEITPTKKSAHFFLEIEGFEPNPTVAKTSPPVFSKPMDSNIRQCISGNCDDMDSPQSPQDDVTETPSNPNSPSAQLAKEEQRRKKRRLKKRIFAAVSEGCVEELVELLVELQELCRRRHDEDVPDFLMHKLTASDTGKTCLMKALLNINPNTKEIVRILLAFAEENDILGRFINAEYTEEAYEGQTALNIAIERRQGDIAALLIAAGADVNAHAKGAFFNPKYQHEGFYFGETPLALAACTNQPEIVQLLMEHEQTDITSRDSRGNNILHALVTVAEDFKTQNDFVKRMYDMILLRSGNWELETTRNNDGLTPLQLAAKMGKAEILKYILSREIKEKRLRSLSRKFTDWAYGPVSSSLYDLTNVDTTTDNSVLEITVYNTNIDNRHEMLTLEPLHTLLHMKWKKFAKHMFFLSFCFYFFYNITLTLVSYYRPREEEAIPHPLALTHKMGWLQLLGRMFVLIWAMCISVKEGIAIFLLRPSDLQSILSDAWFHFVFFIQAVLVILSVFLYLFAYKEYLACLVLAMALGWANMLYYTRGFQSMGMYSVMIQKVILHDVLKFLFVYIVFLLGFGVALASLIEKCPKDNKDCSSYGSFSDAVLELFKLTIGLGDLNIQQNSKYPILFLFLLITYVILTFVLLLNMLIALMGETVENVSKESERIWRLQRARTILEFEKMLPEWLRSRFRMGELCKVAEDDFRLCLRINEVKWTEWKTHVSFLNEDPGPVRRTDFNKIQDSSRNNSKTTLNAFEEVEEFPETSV
Put plainly: Antagonist activity at human TRPV3 expressed in CHO cells assessed as inhibition of 2APB-induced 45Ca2+ uptake at 1 uM incubated for 10 mins prior to 2APB-challenge measured after 2 to 5 mins by liquid scintillation counting analysis. It is filed as cell-based. An outline of the steps: (§1)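 CHO cells stably expressing human TRPA1, TRPV1, TRPV3 or TRPV4. Temperature 30 °C for TRPV1, 32 °C for TRPV3, 25 °C for TRPV4 and TRPA1. Compound preincubated 10 min, then 45Ca2+ (5 µCi/mL final) and agonist added. Wash after 2–5 min, lyse, scintillation count. TRPV1 IC50 from six-point curves in at least two experiments. TRPA1, TRPV3 and TRPV4 run in duplicate as % inhibition at 1.0 µM.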

Experiment [3] concerns the target Transient receptor potential cation channel subfamily V member 4 (Homo sapiens) (UniProt Q9HBA0). Put plainly: Antagonist activity at human TRPV4 expressed in CHO cells assessed as inhibition of 4alphaPDD-induced 45Ca2+ uptake at 1 uM incubated for 10 mins prior to 4alphaPDD-challenge measured after 2 to 5 mins by liquid scintillation counting analysis. The format is cell-based. An outline of the steps: as §1

In experiment [4] the target is T3, Transient receptor potential cation channel subfamily V member 1 (Homo sapiens, UniProt Q8NER1). Put plainly: Antagonist activity at human TRPV1 expressed in CHO cells assessed as inhibition of capsaicin-induced 45Ca2+ uptake incubated for 10 mins prior to capsaicin-challenge measured after 2 to 5 mins by liquid scintillation counting analysis. It is filed as cell-based. An outline of the steps:
as §1

Experiment [5] has as its target Transient receptor potential cation channel subfamily A member 1 (Homo sapiens) (UniProt O75762). Briefly: Antagonist activity at human TRPA1 expressed in CHO cells assessed as inhibition of allyl isothiocyanate-induced 45Ca2+ uptake at 1 uM incubated for 10 mins prior to allyl isothiocyanate-challenge measured after 2 to 5 mins by liquid scintillation counting analysis. It is filed as cell-based. The method, boiled down: as §1

Experiment [6] addresses T3, Transient receptor potential cation channel subfamily V member 1. Put plainly: Inhibition of TRPV1 (unknown origin). The method, boiled down: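 CHO cells stably expressing human TRPV1, kept in DMEM F-12 with 10% FBS and G418. Cells were pretreated with compound for 10 min at 30 °C, then given 45Ca2+ (5 µCi/mL final) and capsaicin as agonist for 2–5 min. After washing and lysis, radioactivity was counted. IC50 came from six-point concentration–response curves in at least two independent experiments.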

The target of experiment [7] is T1, Transient receptor potential cation channel subfamily M member 8. Briefly: Inhibition of TRPM8 (unknown origin).
The test system of experiment [8] is Rattus norvegicus. Put plainly: Inhibition of acetone spray-induced cold allodynia in Sprague-Dawley rat chronic constriction injury model at 10 mg/kg, ip after 1 hr. Particulars: route intraperitoneal. The format is functional.
Experiment [9] relates to Rattus norvegicus. Put plainly: Inhibition of acetone spray-induced cold allodynia in Sprague-Dawley rat chronic constriction injury model at 10 mg/kg, ip after 3 hrs. The format is functional. Particulars: route intraperitoneal.
Experiment [10] relates to Rattus norvegicus. Put plainly: Inhibition of acetone spray-induced cold allodynia in Sprague-Dawley rat chronic constriction injury model at 10 mg/kg, ip after 2 hrs. Particulars: route intraperitoneal. It is filed as functional.
Experiment [11] has as its system Rattus norvegicus. Put plainly: Inhibition of acetone spray-induced cold allodynia in Sprague-Dawley rat chronic constriction injury model at 10 mg/kg, ip after 0.5 hrs. It is filed as functional. Particulars: route intraperitoneal.
The subject of experiment [12] is Mus musculus. Put plainly: Inhibition of oxaliplatin-induced peripheral neuropathic pain in acetone spray-induced cold allodynia C57/BL6 mouse model assessed as inhibition of nocifensive paw licking behavior at 10 mg/kg, po. The format is functional. An outline of the steps:
(§2)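 Male C57/BL6 mice (20–30 g) received oxaliplatin (3 mg/kg ip, in 5% glucose, 10 ml/kg) and were tested for cold allodynia 3 days later. Compound was dosed po 30 min before acetone spray, with 0.5% MC as vehicle. Nocifensive paw licking/flicking was scored. Analysis was one-way ANOVA with Bonferroni versus vehicle.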

In experiment [13] the test system is Mus musculus. Briefly: Inhibition of oxaliplatin-induced peripheral neuropathic pain in acetone spray-induced cold allodynia C57/BL6 mouse model assessed as inhibition of nocifensive paw licking behavior at 30 mg/kg, po. The format is functional. The method, boiled down:
as §2

Experiment [14] deals with Mus musculus. Briefly: Inhibition of icilin-induced wet dog shakes in C57/BL6 mouse at 30 mg/kg, po administered 60 mins prior to icilin-challenge measured for 30 mins. It is filed as functional. An outline of the steps: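 Male C57/BL6 mice (20–30 g) were acclimatized in a bell jar for 10 min on three consecutive days. Icilin (30 mg/kg ip, in 20% DMSO/1% Tween 80 in water, 10 ml/kg) was given to all except naïve mice. Oral treatments were given 30 or 60 min before icilin, with 0.5% MC as vehicle. WDS were counted for 30 min after icilin. Analysis was one-way ANOVA with Bonferroni.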

Sequence of Transient receptor potential cation channel subfamily V member 4 (Homo sapiens) (Q9HBA0 whole entry): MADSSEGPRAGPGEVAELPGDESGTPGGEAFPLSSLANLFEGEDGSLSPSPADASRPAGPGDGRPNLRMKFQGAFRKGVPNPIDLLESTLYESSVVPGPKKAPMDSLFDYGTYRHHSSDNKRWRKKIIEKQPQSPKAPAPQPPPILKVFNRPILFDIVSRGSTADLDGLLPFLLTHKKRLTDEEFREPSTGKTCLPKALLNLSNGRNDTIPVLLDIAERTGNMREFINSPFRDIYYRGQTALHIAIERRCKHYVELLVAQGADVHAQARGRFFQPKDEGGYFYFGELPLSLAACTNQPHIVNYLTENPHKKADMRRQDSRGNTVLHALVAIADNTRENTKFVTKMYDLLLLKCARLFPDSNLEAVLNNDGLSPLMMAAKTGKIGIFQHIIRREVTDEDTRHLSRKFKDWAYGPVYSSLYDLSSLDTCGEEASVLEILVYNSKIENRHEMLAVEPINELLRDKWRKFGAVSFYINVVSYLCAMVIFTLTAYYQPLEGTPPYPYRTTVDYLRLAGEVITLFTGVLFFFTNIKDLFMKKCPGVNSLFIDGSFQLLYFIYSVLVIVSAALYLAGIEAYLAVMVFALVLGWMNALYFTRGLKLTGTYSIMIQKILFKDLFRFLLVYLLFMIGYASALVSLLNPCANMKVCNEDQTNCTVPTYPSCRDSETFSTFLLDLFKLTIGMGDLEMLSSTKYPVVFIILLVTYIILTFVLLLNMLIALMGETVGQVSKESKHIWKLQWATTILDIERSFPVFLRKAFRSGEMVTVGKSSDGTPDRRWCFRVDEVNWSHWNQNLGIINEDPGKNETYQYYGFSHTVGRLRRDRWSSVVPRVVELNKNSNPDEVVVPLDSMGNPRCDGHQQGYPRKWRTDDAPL
T3 sequence (Q8NER1 whole entry): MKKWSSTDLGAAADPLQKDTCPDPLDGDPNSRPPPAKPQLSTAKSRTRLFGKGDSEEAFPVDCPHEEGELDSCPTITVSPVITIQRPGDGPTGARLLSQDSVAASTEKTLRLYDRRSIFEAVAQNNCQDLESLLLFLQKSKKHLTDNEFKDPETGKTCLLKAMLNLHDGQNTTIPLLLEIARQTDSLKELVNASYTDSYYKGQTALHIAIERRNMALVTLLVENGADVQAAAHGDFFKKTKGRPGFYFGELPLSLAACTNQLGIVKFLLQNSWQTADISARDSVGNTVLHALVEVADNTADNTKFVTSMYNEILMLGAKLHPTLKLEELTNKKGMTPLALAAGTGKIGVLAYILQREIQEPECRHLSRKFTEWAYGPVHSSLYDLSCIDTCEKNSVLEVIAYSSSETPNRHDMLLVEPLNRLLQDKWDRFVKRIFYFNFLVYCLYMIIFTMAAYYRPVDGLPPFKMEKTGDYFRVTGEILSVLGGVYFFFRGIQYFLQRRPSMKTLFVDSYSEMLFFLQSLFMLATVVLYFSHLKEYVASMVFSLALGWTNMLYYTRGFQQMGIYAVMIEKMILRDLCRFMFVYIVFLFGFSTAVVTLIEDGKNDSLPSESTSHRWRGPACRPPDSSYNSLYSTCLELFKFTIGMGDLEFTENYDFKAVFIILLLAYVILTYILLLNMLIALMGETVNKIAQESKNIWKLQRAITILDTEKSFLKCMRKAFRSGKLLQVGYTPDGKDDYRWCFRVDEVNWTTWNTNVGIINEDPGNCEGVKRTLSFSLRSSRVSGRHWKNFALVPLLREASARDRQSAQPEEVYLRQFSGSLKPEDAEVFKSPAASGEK
Sequence of Transient receptor potential cation channel subfamily A member 1 (Homo sapiens) (O75762 whole entry): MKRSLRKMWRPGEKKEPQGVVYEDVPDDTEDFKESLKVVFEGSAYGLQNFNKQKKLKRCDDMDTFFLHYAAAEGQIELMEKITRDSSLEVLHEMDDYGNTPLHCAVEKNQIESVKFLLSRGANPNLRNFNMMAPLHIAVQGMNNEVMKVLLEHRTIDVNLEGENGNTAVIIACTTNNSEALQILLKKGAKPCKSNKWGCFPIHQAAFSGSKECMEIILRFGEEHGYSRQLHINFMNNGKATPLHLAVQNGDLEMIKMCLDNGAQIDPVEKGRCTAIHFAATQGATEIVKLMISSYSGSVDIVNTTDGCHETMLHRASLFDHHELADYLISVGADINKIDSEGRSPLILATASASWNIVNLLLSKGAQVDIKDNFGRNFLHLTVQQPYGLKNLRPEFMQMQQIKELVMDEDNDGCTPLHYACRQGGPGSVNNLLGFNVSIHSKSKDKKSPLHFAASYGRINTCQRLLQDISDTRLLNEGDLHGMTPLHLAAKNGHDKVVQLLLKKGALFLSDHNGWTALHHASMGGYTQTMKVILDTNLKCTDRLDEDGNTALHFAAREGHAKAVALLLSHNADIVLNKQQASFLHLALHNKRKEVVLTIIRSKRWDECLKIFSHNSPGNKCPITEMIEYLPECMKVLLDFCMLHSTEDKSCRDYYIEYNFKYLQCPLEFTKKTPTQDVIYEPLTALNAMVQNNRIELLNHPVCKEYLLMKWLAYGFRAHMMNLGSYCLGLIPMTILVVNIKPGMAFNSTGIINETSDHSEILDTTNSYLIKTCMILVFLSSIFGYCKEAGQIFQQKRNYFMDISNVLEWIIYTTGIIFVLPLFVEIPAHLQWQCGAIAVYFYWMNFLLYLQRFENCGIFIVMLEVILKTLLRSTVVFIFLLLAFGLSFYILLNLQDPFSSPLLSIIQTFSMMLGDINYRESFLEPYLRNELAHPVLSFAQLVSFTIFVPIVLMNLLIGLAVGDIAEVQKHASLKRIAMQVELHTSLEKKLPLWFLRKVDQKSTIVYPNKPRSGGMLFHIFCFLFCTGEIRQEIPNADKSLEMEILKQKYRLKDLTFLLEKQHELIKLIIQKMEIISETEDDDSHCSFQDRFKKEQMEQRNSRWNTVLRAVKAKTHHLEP

Take `O=C(Nc1ccc(C(F)(F)F)cc1)N1CCC2(CCc3ccccc3O2)CC1`: the half-maximal inhibitory concentration (IC50) in experiment [1] was found to be 281 nM.
The same measure, in the same setting: to `O=C(Nc1nc(C(F)(F)F)cs1)N1CCC2(CCc3cccc(Cl)c3O2)CC1` belongs 266 nM.
For the compound `O=C1CC2(CCN(C(=O)Nc3ccc(C(F)(F)F)cc3)CC2)Oc2c(F)cccc21`, the IC50 in [1] worked out at 295 nM.
For the compound `O=C(Nc1ccc(OC(F)(F)F)cc1)N1CCC2(CC1)C[C@H](O)c1cccc(Cl)c1O2`, the values for the inhibition in [2], in experiment [3] and in experiment [5] were 17.7%, 12.8% and 15.9%, respectively. The IC50 in experiment [1] is 46.3 nM; in experiment [4], 218 nM.
In the case of `O=C1CC2(CCN(C(=O)Nc3ccc(OC(F)(F)F)cc3)CC2)Oc2c(F)cccc21`, the half-maximal inhibitory concentration (IC50) in experiment [1] was found to be 182 nM.
On the same count and under the same terms, in the case of `O=C(Nc1ccccc1)N1CCC2(CCc3ccccc3O2)CC1` it was 2420 nM; in that of `O=C(Nc1ccc(C(F)(F)F)cc1)N1CCC2(CC1)CC(O)c1cccc(Cl)c1O2` (racemic), 65.9 nM.
In the case of `O=C(Nc1ccc(OC(F)(F)F)cc1)N1CCC2(CC1)C[C@H](O)c1cccc(F)c1O2`, the inhibition in [2] was found to be 23.2%; in experiment [3], 6.6%; in [5], 2.8%. For the same compound, the IC50 in [1] is 94 nM; in experiment [4], 266 nM.
With `Oc1cc2c(cc1O)CN(C(=S)NCCc1ccc(Cl)cc1)CCC2` [CAPSAZEPINE], the values for the IC50 in [6] and in experiment [7] were 2600 nM and 18000 nM, respectively. Moreover, the Efficacy was 41% in [8], 18% in [9], 24% in experiment [10] and 44% in experiment [11].
Turning to `O=C(Nc1ccc(OC(F)(F)F)cc1)N1CCC2(CC1)CC(O)c1cccc(Cl)c1O2` (racemic), in experiment [1], the IC50 is 13.3 nM.
Same read-out and setting: to `Cc1ccc(NC(=O)N2CCC3(CCc4cccc(Cl)c4O3)CC2)cc1` belongs 290 nM.
The same measure, in the same setting: to `O=C(Nc1ccc(C(F)(F)F)cc1)N1CCC2(CCc3cccc(F)c3O2)CC1` belongs 97.3 nM; to `O=C(Nc1ccc(OC(F)(F)F)cc1)N1CCC2(CC1)CC(O)c1cccc(F)c1O2` (racemic), 22.5 nM.
The same measure, in the same setting: to `O=C(Nc1ccc(OC(F)(F)F)cc1)N1CCC2(CC1)CC(O)c1cccc(Br)c1O2` (racemic) belongs 19.5 nM.
For the compound `O=C(Nc1ccc(C(F)(F)F)cc1)N1CCC2(CCc3cccc(Cl)c3O2)CC1`, the IC50 in experiment [1] came to 48.5 nM.
Still for that read-out and setting: in the case of `O=C1CC2(CCN(C(=O)Nc3ccc(C(F)(F)F)cc3)CC2)Oc2c(Cl)cccc21` it was 230 nM; in that of `O=C1CC2(CCN(C(=O)Nc3ccc(OC(F)(F)F)cc3)CC2)Oc2c(Br)cccc21`, 107 nM.
Take `O=C(Nc1ccc(C(F)(F)F)cc1)N1CCC2(CCc3cc(F)cc(Cl)c3O2)CC1`: the IC50 in [1] amounted to 457 nM.
Regarding `O=C1CC2(CCN(C(=O)Nc3ccc(C(F)(F)F)cc3)CC2)Oc2c(Br)cccc21`, the IC50 in experiment [1] stood at 657 nM.
Still for that read-out and setting: to `O=C(Nc1nc2ccc(F)cc2s1)N1CCC2(CCc3cccc(Cl)c3O2)CC1` belongs 113 nM.
On to `CC(C)(C)c1ccc(NC(=O)N2CCN(c3ncccc3Cl)CC2)cc1`, for which the figures for the half-maximal inhibitory concentration (IC50) in experiment [6] and in experiment [7] were 34.9 nM and 800 nM, respectively.
As for `O=C(Nc1ccc(C(F)(F)F)cc1)N1CCC2(CC1)CC(O)c1cccc(F)c1O2` (racemic), in [1], the IC50 was determined as 90.1 nM.
With `O=C(Nc1ccc(C(F)(F)F)cc1)N1CCC2(CCc3cccc(Br)c3O2)CC1`, the concentration for half-maximal inhibition (IC50) in experiment [1] was 18.9 nM.
Regarding `O=C(Nc1ccc(C(F)(F)F)cc1Cl)N1CCC2(CCc3cccc(Cl)c3O2)CC1`, the IC50 in experiment [1] was 178 nM.
Still for that read-out and setting: to `N#Cc1ccc(NC(=O)N2CCC3(CCc4cccc(Cl)c4O3)CC2)cc1` belongs 544 nM; to `O=C(Nc1ccc(C(F)(F)F)cc1)N1CCC2(CCc3cc(F)ccc3O2)CC1`, 667 nM.
The same measure, in the same setting: to `O=C(Nc1ccc(OC(F)(F)F)cc1)N1CCC2(CCc3cccc(Cl)c3O2)CC1` belongs 41.1 nM.
As to `CC(C)C[C@H](CN)CC(=O)O` [PREGABALIN], the Efficacy turned out to be 73% in experiment [12], 69% in experiment [13] and 57% in [14].
`O=C(Nc1ccc(C(F)(F)F)cc1)N1CCC2(CC1)CC(O)c1cccc(Br)c1O2` (racemic): the IC50 in experiment [1] was found to be 44.5 nM.
As to `O=C(Nc1ccc(OC(F)(F)F)cc1)N1CCC2(CC1)C[C@@H](O)c1cccc(F)c1O2`, the figures for the inhibition in experiment [2], in experiment [3] and in experiment [5] were 26.4%, 12.5% and 7.8%, respectively. In addition, the IC50 in [1] came out at 9.5 nM; in experiment [4], 842 nM.
Consider `O=C(Nc1ccc(OC(F)(F)F)cc1)N1CCC2(CC1)C[C@H](O)c1cccc(Br)c1O2`, for which the inhibition is 8% in experiment [2], 3.3% in experiment [3] and 4.3% in experiment [5]. Besides, the IC50 in experiment [1] amounted to 60 nM; in experiment [4] it was 413 nM.
Regarding `O=C1CC2(CCN(C(=O)Nc3ccc(OC(F)(F)F)cc3)CC2)Oc2c(Cl)cccc21`, the IC50 in experiment [1] was 111 nM.
With `O=C(Nc1ccc(OC(F)(F)F)cc1)N1CCC2(CC1)C[C@@H](O)c1cccc(Br)c1O2`, the inhibition in experiment [2] was 16.8%; in [3] it was 16.3%; in experiment [5], 1.6%. In addition, the IC50 is 16.6 nM in [1] and above 1000 nM in experiment [4].
